Source: ChEMBL document CHEMBL1806370, “Development of novel naphthalimide derivatives and their evaluation as potential melanoma therapeutics” (Eur J Med Chem, 2011)

Tests used:
Mus musculus [1] = test: Systemic toxicity in Swiss Webster mouse assessed as mortality at 15 mg/kg, ip administered every day for 28 days; assay type: organism-based; parameters: dose 15 mg/kg, route intraperitoneal; details: in vivo, 672 h
In short: (§1)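 Swiss Webster mice, n = 4 per group, dosed i.p. once daily for 28 days at 5, 7.5, 10 or 15 mg/kg body weight. Body weight recorded twice per week; deaths noted over the dosing period.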

UACC-903 [2] = test: Induction of apoptosis in human UACC-903 cells assessed as non-viable cells at 1 uM after 24 hrs using annexin-V-PE/7-AAD double staining by flow cytometry; assay type: functional
In short: (§2)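 UACC 903 cells were exposed 24 h at 37 °C to 1, 5 or 25 µM, with DMSO as control. Cells were harvested, washed twice in cold PBS and resuspended at 1×10^6 cells/mL in binding buffer. They were stained with 7-AAD plus PE Annexin V for 20 min at room temperature in the dark and run by flow cytometry within 1 h. Gating: double-negative live, 7-AAD+ dead, Annexin V+/7-AAD− early apoptotic. Three separate experiments.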

UACC-903 [3] = test: Induction of apoptosis in human UACC-903 cells assessed as viable cells at 25 uM after 24 hrs using annexin-V-PE/7-AAD double staining by flow cytometry; assay type: functional; details: UACC-903, 24 h, read-out: Activity; in short: as §2
[4] = Cytotoxicity against human SK-MEL-37 cells after 72 hrs by MTS assay; assay type: functional, cell-based
In short: (§3)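 Cells in DMEM with 10% FBS at 37 °C and 5% CO2 were plated at 5×10^3 per well and grown 24 h. They were then exposed 24 or 72 h to 0.5, 1, 5, 10, 25 and 50 µM, with final DMSO 0.5% and DMSO controls. MTS/PMS was added for 4 h at 37 °C. A492 was read with the medium blank subtracted and expressed as % of control. IC50 was taken from three independent experiments (mean ± S.E.).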

UACC-903 [5] = test: Induction of apoptosis in human UACC-903 cells assessed as non-viable cells at 25 uM after 24 hrs using annexin-V-PE/7-AAD double staining by flow cytometry; assay type: functional; in short: as §2
Mus musculus [6] = test: Systemic toxicity in Swiss Webster mouse assessed as mortality at 10 mg/kg, ip administered every day for 28 days; assay type: organism-based; parameters: dose 10 mg/kg, route intraperitoneal; details: in vivo, 672 h; in short: as §1
UACC-903 [7] = test: Induction of apoptosis in human UACC-903 cells assessed as non-viable cells at 5 uM after 24 hrs using annexin-V-PE/7-AAD double staining by flow cytometry; assay type: functional; in short: as §2
[8] = Cytotoxicity against human 1205 Lu cells after 24 hrs by MTS assay; assay type: functional, cell-based; in short: as §3
SK-MEL-37 (Homo sapiens) [9] = test: Cytotoxicity against human SK-MEL-37 cells assessed as decrease in cell viability after 72 hrs by MTS assay
UACC-903 [10] = test: Induction of apoptosis in human UACC-903 cells assessed as early apoptotic cells at 25 uM after 24 hrs using annexin-V-PE/7-AAD double staining by flow cytometry; assay type: functional; in short: as §2
UACC-903 [11] = test: Induction of apoptosis in human UACC-903 cells assessed as viable cells at 5 uM after 24 hrs using annexin-V-PE/7-AAD double staining by flow cytometry; assay type: functional; details: UACC-903, 24 h, read-out: Activity; in short: as §2
UACC-903 [12] = test: Antitumor activity against human UACC-903 cells xenografted in athymic Harlan Sprague-Dawley nude mouse assessed as reduction in tumor growth at 8.5 to 10 mg/kg, ip administered daily for 24 days measured after 21 days; assay type: functional; details: dose mg/kg 8.5-10; route intraperitoneal
In short: (§4)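 Female athymic nude mice, 4–6 weeks old, received 5×10^6 UACC 903 cells s.c. in DMEM/10% FBS above both rib cages. After six days they were randomized at 5 mice/group, 2 tumors/mouse. Dosing was i.p. Mon/Wed/Fri, with one arm dosed daily; controls got DMSO vehicle. Tumor dimensions (calipers, mm³) and body weight were recorded three times weekly.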

UACC-903 [13] = test: Cytotoxicity against human UACC-903 cells assessed as decrease in cell viability after 72 hrs by MTS assay; assay type: functional, cell-based; in short: as §3
A375-S2 [14] = test: Cytotoxicity against human A375-S2 cells assessed as decrease in cell viability after 72 hrs by MTS assay; assay type: functional, cell-based; in short: as §3
[15] = Cytotoxicity against human SK-MEL-37 cells after 24 hrs by MTS assay; assay type: functional, cell-based; in short: as §3
1205Lu [16] = test: Cytotoxicity against human 1205 Lu cells assessed as decrease in cell viability after 24 hrs by MTS assay; assay type: functional, cell-based; in short: as §3
[17] = Cytotoxicity against human 1205 Lu cells after 72 hrs by MTS assay; assay type: functional, cell-based; in short: as §3
UACC-903 [18] = test: Induction of apoptosis in human UACC-903 cells assessed as viable cells at 1 uM after 24 hrs using annexin-V-PE/7-AAD double staining by flow cytometry; assay type: functional; details: UACC-903, 24 h, read-out: Activity; in short: as §2
Mus musculus [19] = test: Systemic toxicity in Swiss Webster mouse assessed as weight loss at 10 mg/kg, ip administered every day for 28 days; assay type: organism-based; parameters: dose 10 mg/kg, route intraperitoneal; details: in vivo, 672 h; in short: as §1
[20] = Cytotoxicity against human A375-S2 cells after 72 hrs by MTS assay; assay type: functional, cell-based; details: A375-S2, 72 h; in short: as §3
UACC-903 [21] = test: Cytotoxicity against human UACC-903 cells after 24 hrs by MTS assay; assay type: functional, cell-based; details: UACC-903, 24 h; in short: as §3
[22] = Cytotoxicity against human A375-S2 cells after 24 hrs by MTS assay; assay type: functional, cell-based; details: A375-S2, 24 h; in short: as §3
UACC-903 [23] = test: Induction of apoptosis in human UACC-903 cells assessed as early apoptotic cells at 5 uM after 24 hrs using annexin-V-PE/7-AAD double staining by flow cytometry; assay type: functional; in short: as §2
A375-S2 [24] = test: Cytotoxicity against human A375-S2 cells assessed as decrease in cell viability after 24 hrs by MTS assay; assay type: functional, cell-based; in short: as §3
UACC-903 [25] = test: Induction of apoptosis in human UACC-903 cells assessed as late apoptotic cells at 5 uM after 24 hrs using annexin-V-PE/7-AAD double staining by flow cytometry; assay type: functional; in short: as §2
1205Lu [26] = test: Cytotoxicity against human 1205 Lu cells assessed as decrease in cell viability after 72 hrs by MTS assay; assay type: functional, cell-based; in short: as §3
UACC-903 [27] = test: Induction of apoptosis in human UACC-903 cells assessed as late apoptotic cells at 25 uM after 24 hrs using annexin-V-PE/7-AAD double staining by flow cytometry; assay type: functional; in short: as §2
UACC-903 [28] = test: Cytotoxicity against human UACC-903 cells after 72 hrs by MTS assay; assay type: functional, cell-based; details: UACC-903, 72 h; in short: as §3
UACC-903 [29] = test: Cytotoxicity against human UACC-903 cells assessed as decrease in cell viability after 24 hrs by MTS assay; assay type: functional, cell-based; in short: as §3
UACC-903 [30] = test: Induction of apoptosis in human UACC-903 cells assessed as early apoptotic cells at 1 uM after 24 hrs using annexin-V-PE/7-AAD double staining by flow cytometry; assay type: functional; in short: as §2
Mus musculus [31] = test: Systemic toxicity in athymic Harlan Sprague-Dawley nude mouse xenografted with human UACC-903 cells assessed as reduction in body weight at 8.5 to 10 mg/kg, ip administered thrice a week for 24 days; assay type: organism-based; parameters: dose 8.5-10 mg/kg, route intraperitoneal; details: in vivo, 576 h; in short: as §4
UACC-903 [32] = test: Induction of apoptosis in human UACC-903 cells assessed as late apoptotic cells at 1 uM after 24 hrs using annexin-V-PE/7-AAD double staining by flow cytometry; assay type: functional; in short: as §2
UACC-903 [33] = test: Induction of apoptosis in human UACC-903 cells assessed as increase in apoptotic cells after 24 hrs using annexin-V-PE/7-AAD double staining by flow cytometry; assay type: functional, cell-based; in short: as §2
UACC-903 [34] = test: Antitumor activity against human UACC-903 cells xenografted in athymic Harlan Sprague-Dawley nude mouse assessed as reduction in tumor growth at 8.5 to 10 mg/kg, ip administered thrice per week for 24 days measured after 21 days; assay type: functional; details: dose mg/kg 8.5-10; route intraperitoneal; in short: as §4
SK-MEL-37 (Homo sapiens) [35] = test: Cytotoxicity against human SK-MEL-37 cells assessed as decrease in cell viability after 24 hrs by MTS assay
Mus musculus [36] = test: Systemic toxicity in Swiss Webster mouse assessed as reduction in body weight at 10 mg/kg, ip administered daily for 28 days; parameters: scale not given: the % may be the effect or the level left; details: in vivo, 672 h
Mus musculus [37] = test: Systemic toxicity in athymic Harlan Sprague-Dawley nude mouse xenografted with human UACC-903 cells assessed as mortality at 10 mg/kg, ip administered daily for 28 days; assay type: organism-based; parameters: dose 10 mg/kg, route intraperitoneal; details: in vivo, 672 h
UACC-903 [38] = test: Antitumor activity against human UACC-903 cells xenografted in athymic Harlan Sprague-Dawley nude mouse assessed as reduction in tumor growth at 9.5 to 10.6 mg/kg, ip administered thrice per week for 24 days measured after 21 days; assay type: functional; details: dose mg/kg 9.5-10.6; route intraperitoneal; in short: as §4
Mus musculus [39] = test: Systemic toxicity in athymic Harlan Sprague-Dawley nude mouse xenografted with human UACC-903 cells assessed as reduction in body weight at 9.5 to 10.6 mg/kg, ip administered thrice a week for 24 days; assay type: organism-based; parameters: dose 9.5-10.6 mg/kg, route intraperitoneal; details: in vivo, 576 h; in short: as §4

Row | Structure (SMILES) | Activity (Mus musculus [1]) | Activity (UACC-903 [2]) | viability at 25 µM (UACC-903 [3]) | IC50 [4] | Activity (UACC-903 [5]) | Activity (Mus musculus [6]) | Activity (UACC-903 [7]) | IC50 [8] | Activity (SK-MEL-37 (Homo sapiens) [9]) | Activity (UACC-903 [10]) | viability at 5 µM (UACC-903 [11]) | Activity (UACC-903 [13]) | Activity (A375-S2 [14]) | IC50 [15] | Activity (1205Lu [16]) | IC50 [17] | viability at 1 µM (UACC-903 [18]) | Activity (Mus musculus [19]) | IC50 [20] | IC50 (UACC-903 [21]) | further results
1 | O=C1c2cccc3cccc(c23)C(=O)N1CCN=C=S | Toxic | 6.41% | 64.3% | 2.2 µM | 5.59% | Non-toxic | 3.41% | 9.41 µM | Dose-dependent effect | 22.1% | 69.3% | Dose-dependent effect | Dose-dependent effect | 5.93 µM | Dose-dependent effect | 6.04 µM | 76.3% | Non-toxic | 5.05 µM | 11.3 µM | growth inhibition (GI) (UACC-903 [12]): 50%; IC50 [22]: 7.93 µM; Activity (UACC-903 [23]): 19.4%; Activity (A375-S2 [24]): Dose-dependent effect; Activity (UACC-903 [25]): 7.96%; Activity (1205Lu [26]): Dose-dependent effect; Activity (UACC-903 [27]): 7.98%; IC50 (UACC-903 [28]): 8.04 µM; Activity (UACC-903 [29]): Dose-dependent effect; Activity (UACC-903 [30]): 12.4%; Activity (Mus musculus [31]): Non-toxic; Activity (UACC-903 [32]): 4.96%; Activity (UACC-903 [33]): Dose-dependent effect; growth inhibition (GI) (UACC-903 [34]): 30%; Activity (SK-MEL-37 (Homo sapiens) [35]): Dose-dependent effect
2 | N=C(N)SCCN1C(=O)c2cccc3cc([N+](=O)[O-])cc(c23)C1=O | Toxic | 0.56% | 47.2% | 15 µM | 0.32% | Non-toxic | 0.43% | 39.5 µM | Dose-dependent effect | 40.2% | 70.4% | Dose-dependent effect | Dose-dependent effect | 23.4 µM | Dose-dependent effect | 16.4 µM | 76.9% | Non-toxic | 9.48 µM | 14.7 µM | Activity (Mus musculus [36]): 10%; IC50 [22]: 18.4 µM; Activity (UACC-903 [23]): 25.1%; Activity (A375-S2 [24]): Dose-dependent effect; Activity (Mus musculus [37]): Non-toxic; Activity (UACC-903 [25]): 3.99%; growth inhibition (GI) (UACC-903 [38]): 20%; Activity (1205Lu [26]): Dose-dependent effect; Activity (Mus musculus [39]): Non-toxic; Activity (UACC-903 [27]): 12.3%; IC50 (UACC-903 [28]): 6.95 µM; Activity (UACC-903 [29]): Dose-dependent effect; Activity (UACC-903 [30]): 20.1%; Activity (UACC-903 [32]): 2.41%; Activity (UACC-903 [33]): Dose-dependent effect; Activity (SK-MEL-37 (Homo sapiens) [35]): Dose-dependent effect
